Data reported in ChEMBL document CHEMBL4387724, “2-Pyridineformamide N(4)-ring incorporated thiosemicarbazones inhibit MCF-7 cells by inhibiting JNK pathway” (Bioorg Med Chem Lett, 2019).
pIC50: −log10 of the molar value.

How the values were obtained:
MCF7 [1] = experiment: Cytotoxicity against human MCF7 cells assessed as reduction in cell growth incubated for 72 hrs by MTT assay; format: functional, cell-based; settings: MCF7, 72 h
Summary of the method: (§1)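 Cells grown in DMEM with 10% FBS and penicillin-streptomycin at 37 °C, 5% CO2, seeded at 3000 cells/well and attached overnight. Screening series given at 1, 3, 10, 100 μM; follow-up agent at 100 nM–3 μM; both 72 h, with 0.1% DMSO vehicle. MTT (5 mg/mL stock) added for 3 h at 37 °C, formazan dissolved in DMSO, absorbance read at 570 nm. Viability expressed as % of DMSO-treated wells from replicates.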

A-431 [2] = experiment: Cytotoxicity against human A431 cells assessed as reduction in cell growth incubated for 72 hrs by MTT assay; format: functional, cell-based; settings: A-431, 72 h; summary of the method: as §1
A-375 [3] = experiment: Cytotoxicity against human A375 cells assessed as reduction in cell growth incubated for 72 hrs by MTT assay; format: functional, cell-based; settings: A-375, 72 h; summary of the method: as §1
HeLa [4] = experiment: Cytotoxicity against human HeLa cells assessed as reduction in cell growth incubated for 72 hrs by MTT assay; format: functional, cell-based; summary of the method: as §1
A-375 [5] = experiment: Cytotoxicity against human A375 cells assessed as reduction in cell growth at 1 uM incubated for 72 hrs by MTT assay relative to control; format: functional; settings: A-375, 72 h, read-out: GI; summary of the method: as §1
A-375 [6] = experiment: Cytotoxicity against human A375 cells assessed as reduction in cell growth at 3 uM incubated for 72 hrs by MTT assay relative to control; format: functional; settings: A-375, 72 h, read-out: GI; summary of the method: as §1
A-375 [7] = experiment: Cytotoxicity against human A375 cells assessed as reduction in cell growth at 10 uM incubated for 72 hrs by MTT assay relative to control; format: functional; settings: A-375, 72 h, read-out: GI; summary of the method: as §1
A-375 [8] = experiment: Cytotoxicity against human A375 cells assessed as reduction in cell growth at 30 uM incubated for 72 hrs by MTT assay relative to control; format: functional; settings: A-375, 72 h, read-out: GI
A-375 [9] = experiment: Cytotoxicity against human A375 cells assessed as reduction in cell growth at 100 uM incubated for 72 hrs by MTT assay relative to control; format: functional; settings: A-375, 72 h, read-out: GI; summary of the method: as §1
A-431 [10] = experiment: Cytotoxicity against human A431 cells assessed as reduction in cell growth at 1 uM incubated for 72 hrs by MTT assay relative to control; format: functional; settings: A-431, 72 h, read-out: GI; summary of the method: as §1
A-431 [11] = experiment: Cytotoxicity against human A431 cells assessed as reduction in cell growth at 3 uM incubated for 72 hrs by MTT assay relative to control; format: functional; settings: A-431, 72 h, read-out: GI; summary of the method: as §1
A-431 [12] = experiment: Cytotoxicity against human A431 cells assessed as reduction in cell growth at 10 uM incubated for 72 hrs by MTT assay relative to control; format: functional; settings: A-431, 72 h, read-out: GI; summary of the method: as §1
A-431 [13] = experiment: Cytotoxicity against human A431 cells assessed as reduction in cell growth at 30 uM incubated for 72 hrs by MTT assay relative to control; format: functional; settings: A-431, 72 h, read-out: GI
A-431 [14] = experiment: Cytotoxicity against human A431 cells assessed as reduction in cell growth at 100 uM incubated for 72 hrs by MTT assay relative to control; format: functional; settings: A-431, 72 h, read-out: GI; summary of the method: as §1
HeLa [15] = experiment: Cytotoxicity against human HeLa cells assessed as reduction in cell growth at 1 uM incubated for 72 hrs by MTT assay relative to control; format: functional; settings: read-out: GI; summary of the method: as §1
HeLa [16] = experiment: Cytotoxicity against human HeLa cells assessed as reduction in cell growth at 3 uM incubated for 72 hrs by MTT assay relative to control; format: functional; settings: read-out: GI; summary of the method: as §1
HeLa [17] = experiment: Cytotoxicity against human HeLa cells assessed as reduction in cell growth at 10 uM incubated for 72 hrs by MTT assay relative to control; format: functional; settings: read-out: GI; summary of the method: as §1
HeLa [18] = experiment: Cytotoxicity against human HeLa cells assessed as reduction in cell growth at 30 uM incubated for 72 hrs by MTT assay relative to control; format: functional; settings: read-out: GI
HeLa [19] = experiment: Cytotoxicity against human HeLa cells assessed as reduction in cell growth at 100 uM incubated for 72 hrs by MTT assay relative to control; format: functional; settings: read-out: GI; summary of the method: as §1
MCF7 [20] = experiment: Cytotoxicity against human MCF7 cells assessed as reduction in cell growth at 1 uM incubated for 72 hrs by MTT assay relative to control; format: functional; settings: MCF7, 72 h, read-out: GI; summary of the method: as §1
MCF7 [21] = experiment: Cytotoxicity against human MCF7 cells assessed as reduction in cell growth at 3 uM incubated for 72 hrs by MTT assay relative to control; format: functional; settings: MCF7, 72 h, read-out: GI; summary of the method: as §1
MCF7 [22] = experiment: Cytotoxicity against human MCF7 cells assessed as reduction in cell growth at 10 uM incubated for 72 hrs by MTT assay relative to control; format: functional; settings: MCF7, 72 h, read-out: GI; summary of the method: as §1
MCF7 [23] = experiment: Cytotoxicity against human MCF7 cells assessed as reduction in cell growth at 30 uM incubated for 72 hrs by MTT assay relative to control; format: functional; settings: MCF7, 72 h, read-out: GI
MCF7 [24] = experiment: Cytotoxicity against human MCF7 cells assessed as reduction in cell growth at 100 uM incubated for 72 hrs by MTT assay relative to control; format: functional; settings: MCF7, 72 h, read-out: GI; summary of the method: as §1

| Compound | pIC50 (MCF7 [1]) | pIC50 (A-431 [2]) | pIC50 (A-375 [3]) | pIC50 (HeLa [4]) | inhibition of growth at 1 µM (A-375 [5]) | inhibition of growth at 3 µM (A-375 [6]) | inhibition of growth at 10 µM (A-375 [7]) | inhibition of growth at 30 µM (A-375 [8]) | inhibition of growth at 100 µM (A-375 [9]) | inhibition of growth at 1 µM (A-431 [10]) | inhibition of growth at 3 µM (A-431 [11]) | inhibition of growth at 10 µM (A-431 [12]) | inhibition of growth at 30 µM (A-431 [13]) | inhibition of growth at 100 µM (A-431 [14]) | inhibition of growth at 1 µM (HeLa [15]) | inhibition of growth at 3 µM (HeLa [16]) | inhibition of growth at 10 µM (HeLa [17]) | inhibition of growth at 30 µM (HeLa [18]) | inhibition of growth at 100 µM (HeLa [19]) | inhibition of growth at 1 µM (MCF7 [20]) | other results |
| --- | --- | --- | --- | --- | --- | --- | --- | --- | --- | --- | --- | --- | --- | --- | --- | --- | --- | --- | --- | --- | --- |
| N/C(=N\NC(=S)N1CCOCC1)c1ccc(F)cn1 | 4.66 | 5.40 | 5.82 | 5.77 | 44.5% | 66.4% | 70.3% | 85.9% | 86.2% | 31.8% | 47% | 66.9% | 82.3% | 85.6% | 21.4% | 59.7% | 81.9% | 84.5% | 81.2% | 12.4% | inhibition of growth at 3 µM (MCF7 [21]): 33.9%; inhibition of growth at 10 µM (MCF7 [22]): 39.5%; inhibition of growth at 30 µM (MCF7 [23]): 56.7%; inhibition of growth at 100 µM (MCF7 [24]): 61.5% |
| Cc1cccc(/C(N)=N/NC(=S)N2CCN(c3ccccn3)CC2)n1 | < 4.00 | 4.71 | 6.07 | 6.05 | 58.4% | 61.8% | 63.3% | 74.8% | 83.8% | 9.2% | 34.3% | 43% | 57.4% | 78.9% | 51.8% | 72.7% | 72.8% | 86.3% | 86.3% | 8.5% | inhibition of growth at 3 µM (MCF7 [21]): 27.1%; inhibition of growth at 10 µM (MCF7 [22]): 20.8%; inhibition of growth at 30 µM (MCF7 [23]): 36%; inhibition of growth at 100 µM (MCF7 [24]): 49.8% |
| N/C(=N\NC(=S)N1CCCCCC1)c1ccc(F)cn1 | 4.68 | 6.00 | 6.02 | 6.05 | 51.8% | 66.6% | 72.2% | 80% | 85.7% | 50.3% | 62.4% | 64.4% | 81.3% | 83.5% | 50% | 65.1% | 83.2% | 84.5% | 85.6% | 16.8% | inhibition of growth at 3 µM (MCF7 [21]): 24.3%; inhibition of growth at 10 µM (MCF7 [22]): 26.8%; inhibition of growth at 30 µM (MCF7 [23]): 68.2%; inhibition of growth at 100 µM (MCF7 [24]): 79% |
| Cc1ccnc(/C(N)=N/NC(=S)N2CCCCCC2)c1 | 5.16 | 5.10 | 6.10 | 5.15 | 61.9% | 70% | 70.6% | 76.5% | 77% | 36.3% | 36.1% | 55.5% | 63.4% | 71% | 43.2% | 41.9% | 55.8% | 69.9% | 91.6% | 18.2% | inhibition of growth at 3 µM (MCF7 [21]): 36.3%; inhibition of growth at 10 µM (MCF7 [22]): 60.3%; inhibition of growth at 30 µM (MCF7 [23]): 75.9%; inhibition of growth at 100 µM (MCF7 [24]): 65.4% |
